This is an account of results in ChEMBL document CHEMBL1926621, “New potent 5-HT(2A) receptor ligands containing an N'-cyanopicolinamidine nucleus: Synthesis and in vitro pharmacological evaluation” (Eur J Med Chem, 2012).

In assay [1] the target is T1, 5-hydroxytryptamine receptor 2C (Rattus norvegicus, UniProt P08909).
T1 sequence (P08909 whole entry): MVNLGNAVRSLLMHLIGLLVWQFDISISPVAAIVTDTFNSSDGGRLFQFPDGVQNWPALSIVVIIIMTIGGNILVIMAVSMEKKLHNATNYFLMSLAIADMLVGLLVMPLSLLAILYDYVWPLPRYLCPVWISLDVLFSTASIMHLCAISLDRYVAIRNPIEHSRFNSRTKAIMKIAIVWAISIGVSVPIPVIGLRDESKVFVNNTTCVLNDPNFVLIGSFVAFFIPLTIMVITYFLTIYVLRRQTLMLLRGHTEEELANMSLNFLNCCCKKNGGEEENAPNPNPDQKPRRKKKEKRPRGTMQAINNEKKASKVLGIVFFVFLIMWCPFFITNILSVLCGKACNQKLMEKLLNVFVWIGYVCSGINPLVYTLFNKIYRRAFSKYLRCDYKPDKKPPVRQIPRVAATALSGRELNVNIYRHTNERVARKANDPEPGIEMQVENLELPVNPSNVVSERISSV
Nature of the assay: Displacement of [3H]mesulergine from Sprague-Dawley rat brain cortex serotonin 5-HT2C receptor after 15 mins by liquid scintillation counting in presence of 5-HT2A blocker, spiperone. In short, it runs like this: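 Male Sprague-Dawley rat frontal cortex membranes (Tris-HCl/EDTA/MgCl2 pH 7.4, ascorbate, pargyline). 100 nM spiperone in all tubes to block 5-HT2A sites. Mianserin defined nonspecific binding. 15 min at 37 °C, PEI-soaked glass fibre filtration. Six compound concentrations in triplicate. Ki by Cheng-Prusoff.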
In general terms: In a radioligand displacement assay an active substance lowers the binding of a labelled ligand.

Assay [2] addresses 5-hydroxytryptamine receptor 2A (Rattus norvegicus, UniProt P14842). Briefly: Displacement of [3H]ketanserin from Sprague-Dawley rat brain cortex serotonin 5-HT2A receptor after 15 mins by liquid scintillation counting. As to conditions: for Ki: read-out: Ki; call rule not given here. The gist of the method: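 Male Sprague-Dawley rat frontal cortex membranes in 50 mM Tris-HCl, 0.5 mM EDTA, 10 mM MgCl2 pH 7.4, with 0.1% ascorbate and pargyline. 0.4 nM [3H]ketanserin, 5 mg wet tissue, 15 min at 37 °C. Filtered on PEI-soaked glass fibre. Six compound concentrations in triplicate. IC50 converted to Ki by Cheng-Prusoff.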

In a further assay the target is D(1A) dopamine receptor (Rattus norvegicus, UniProt P18901). Nature of the assay: Displacement of [3H]SCH-23390 from rat corpora striatum dopamine D1 receptor after 15 mins by liquid scintillation counting. As to conditions: read-out: Ki. In short, it runs like this: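 Rat corpora striata homogenized in 50 mM Tris-HCl pH 7.7, spun twice at 50,000 g. Resuspended in Tris-HCl with NaCl, KCl, CaCl2, MgCl2, ascorbic acid and pargyline. 0.4 nM [3H]SCH-23390 final, 3 mg fresh tissue, 15 min at 37 °C. Nonspecific binding with piflutixol. Ki by Cheng-Prusoff from triplicate six-point curves.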

In the next assay the target is D(2) dopamine receptor (Rattus norvegicus, UniProt P61169). Briefly: Displacement of [3H]spiperone from rat corpora striatum dopamine D2 receptor after 15 mins by liquid scintillation counting. Conditions: read-out: Ki. In short, it runs like this: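 Corpora striata membranes in Tris-HCl buffer containing NaCl, KCl, CaCl2, MgCl2, ascorbic acid and pargyline. [3H]spiperone 0.4 nM final, 3 mg fresh tissue, incubated 15 min at 37 °C. GF/B filtration, scintillation counting. Six concentrations in triplicate. IC50 converted to Ki via Cheng-Prusoff.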

For assay [3], the target named is T2, Adrenergic receptor alpha-1 (Rattus norvegicus, UniProt P15823+P23944+P43140).
T2 sequence (P15823 whole entry): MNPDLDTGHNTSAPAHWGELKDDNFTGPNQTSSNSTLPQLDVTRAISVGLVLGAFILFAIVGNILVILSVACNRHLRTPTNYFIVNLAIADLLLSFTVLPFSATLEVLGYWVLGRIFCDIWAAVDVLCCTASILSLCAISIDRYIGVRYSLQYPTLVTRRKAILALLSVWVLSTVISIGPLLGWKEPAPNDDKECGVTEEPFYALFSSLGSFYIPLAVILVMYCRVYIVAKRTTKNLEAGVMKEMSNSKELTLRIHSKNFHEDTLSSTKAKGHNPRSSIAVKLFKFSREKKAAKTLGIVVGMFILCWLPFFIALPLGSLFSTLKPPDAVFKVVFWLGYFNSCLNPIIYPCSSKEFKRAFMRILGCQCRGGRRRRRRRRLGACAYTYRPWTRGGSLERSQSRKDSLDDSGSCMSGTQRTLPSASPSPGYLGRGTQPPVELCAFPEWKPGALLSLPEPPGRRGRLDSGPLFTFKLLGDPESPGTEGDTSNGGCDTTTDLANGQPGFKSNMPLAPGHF
T2 sequence (P23944 whole entry): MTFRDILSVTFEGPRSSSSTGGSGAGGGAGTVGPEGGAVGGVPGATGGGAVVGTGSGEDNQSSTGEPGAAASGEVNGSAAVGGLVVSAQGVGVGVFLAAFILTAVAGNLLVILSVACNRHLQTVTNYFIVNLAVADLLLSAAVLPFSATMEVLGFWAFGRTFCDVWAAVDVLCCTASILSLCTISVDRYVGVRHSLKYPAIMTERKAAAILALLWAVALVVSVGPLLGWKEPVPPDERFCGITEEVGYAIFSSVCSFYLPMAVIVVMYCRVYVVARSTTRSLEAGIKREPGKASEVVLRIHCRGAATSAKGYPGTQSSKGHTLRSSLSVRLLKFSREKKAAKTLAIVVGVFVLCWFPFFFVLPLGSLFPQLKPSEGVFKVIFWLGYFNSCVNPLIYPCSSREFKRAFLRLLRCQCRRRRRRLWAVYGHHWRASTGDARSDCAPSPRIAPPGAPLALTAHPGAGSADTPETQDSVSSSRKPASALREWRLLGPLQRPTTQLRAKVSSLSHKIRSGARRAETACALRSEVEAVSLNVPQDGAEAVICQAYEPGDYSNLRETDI
T2 sequence (P43140 whole entry): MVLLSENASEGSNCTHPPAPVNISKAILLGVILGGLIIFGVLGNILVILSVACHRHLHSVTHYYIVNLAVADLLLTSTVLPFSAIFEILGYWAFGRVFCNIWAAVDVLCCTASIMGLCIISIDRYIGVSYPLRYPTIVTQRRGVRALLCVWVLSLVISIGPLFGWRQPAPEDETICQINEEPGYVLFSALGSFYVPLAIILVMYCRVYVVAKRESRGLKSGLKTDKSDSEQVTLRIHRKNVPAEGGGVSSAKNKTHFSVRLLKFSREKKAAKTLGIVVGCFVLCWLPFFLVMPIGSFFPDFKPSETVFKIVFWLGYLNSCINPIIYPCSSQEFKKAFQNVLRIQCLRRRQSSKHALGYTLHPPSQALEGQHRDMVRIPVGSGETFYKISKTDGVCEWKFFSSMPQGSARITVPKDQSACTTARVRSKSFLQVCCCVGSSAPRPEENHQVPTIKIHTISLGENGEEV
Nature of the assay: Displacement of [3H]prazosin from rat brain cortex adrenergic alpha1 receptor after 30 mins by liquid scintillation counting. In short, it runs like this: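 Brain cortex homogenized in 50 mM Tris-HCl pH 7.2, spun twice at 50,000 g, resuspended in Tris-HCl pH 7.4. 0.4 nM [3H]prazosin final, 10 mg fresh tissue, 30 min at 25 °C. Nonspecific binding with phentolamine. GF/B filtration. Ki by Cheng-Prusoff from six-point triplicate curves.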

Each structure is given as a SMILES string.

Chain of D(1A) dopamine receptor (P18901 whole entry): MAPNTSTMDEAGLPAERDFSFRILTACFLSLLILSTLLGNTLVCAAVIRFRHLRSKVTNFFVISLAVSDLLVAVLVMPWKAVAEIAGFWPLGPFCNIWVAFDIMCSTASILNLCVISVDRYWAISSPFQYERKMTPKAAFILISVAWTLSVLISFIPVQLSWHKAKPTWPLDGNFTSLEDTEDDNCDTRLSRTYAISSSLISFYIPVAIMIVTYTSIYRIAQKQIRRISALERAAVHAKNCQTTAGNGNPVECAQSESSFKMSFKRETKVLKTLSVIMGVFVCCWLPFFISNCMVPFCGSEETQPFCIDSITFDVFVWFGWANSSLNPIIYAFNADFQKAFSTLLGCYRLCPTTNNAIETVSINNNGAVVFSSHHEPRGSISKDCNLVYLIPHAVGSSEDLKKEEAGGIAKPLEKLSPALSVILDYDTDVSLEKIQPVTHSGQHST
Chain of 5-hydroxytryptamine receptor 2A (P14842 whole entry): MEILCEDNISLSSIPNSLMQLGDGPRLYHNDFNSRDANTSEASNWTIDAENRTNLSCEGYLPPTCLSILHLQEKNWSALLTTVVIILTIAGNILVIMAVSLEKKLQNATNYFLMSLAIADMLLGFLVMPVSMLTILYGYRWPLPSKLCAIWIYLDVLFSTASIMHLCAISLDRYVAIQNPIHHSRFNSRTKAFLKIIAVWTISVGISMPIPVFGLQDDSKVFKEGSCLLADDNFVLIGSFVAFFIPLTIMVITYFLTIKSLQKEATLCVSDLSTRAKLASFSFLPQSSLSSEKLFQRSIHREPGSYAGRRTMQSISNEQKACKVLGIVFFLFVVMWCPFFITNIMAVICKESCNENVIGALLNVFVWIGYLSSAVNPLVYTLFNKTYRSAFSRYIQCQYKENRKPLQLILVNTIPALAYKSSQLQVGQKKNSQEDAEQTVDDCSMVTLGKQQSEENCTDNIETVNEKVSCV
Chain of D(2) dopamine receptor (P61169 whole entry): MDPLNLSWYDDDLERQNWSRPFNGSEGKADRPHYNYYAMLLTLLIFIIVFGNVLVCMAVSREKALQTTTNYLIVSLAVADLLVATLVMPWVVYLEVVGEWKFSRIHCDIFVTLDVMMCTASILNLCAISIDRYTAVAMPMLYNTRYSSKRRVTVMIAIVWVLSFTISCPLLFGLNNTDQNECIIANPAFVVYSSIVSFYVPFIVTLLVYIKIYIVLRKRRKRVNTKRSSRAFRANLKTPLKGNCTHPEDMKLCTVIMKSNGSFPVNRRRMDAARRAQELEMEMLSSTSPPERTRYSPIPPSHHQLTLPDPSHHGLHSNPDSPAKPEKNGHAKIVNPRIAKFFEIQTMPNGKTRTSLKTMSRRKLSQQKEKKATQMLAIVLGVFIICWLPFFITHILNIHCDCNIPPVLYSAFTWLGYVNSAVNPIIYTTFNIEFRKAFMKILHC

As a reminder, the Ki is a dissociation constant, usually derived from enzyme kinetics or from competition with a known ligand. As to `N#C/N=C(\NCCCN1CCN(c2ccccn2)CC1)c1ccccn1`, the inhibition constant Ki was above 10000 nM in assay [1] (read-out: Ki); 1.12 nM in assay [2]; above 10000 nM on D(1A) dopamine receptor; above 10000 nM at D(2) dopamine receptor; 130 nM in assay [3].
For orientation: IC50 means the concentration at which inhibition is half-maximal. A higher IC50 goes with lower potency. With `N#C/N=C(\NCCCN1CCN(c2cccc(C(F)(F)F)c2)CC1)c1ccccn1`, the Ki was 1.81 nM in assay [1] (read-out: Ki); 0.000778 nM in assay [2]; above 10000 nM on D(1A) dopamine receptor; 83.7 nM at D(2) dopamine receptor; 770 nM in assay [3]. Moreover, the concentration for half-maximal inhibition (IC50) in assay [2] stood at 0.00105 nM.
Turning to `N#C/N=C(\NCCCN1CCN(c2ncccn2)CC1)c1ccccn1`, the Ki in assay [1] (read-out: Ki) is 22.5 nM; in assay [2], 0.0161 nM; on D(1A) dopamine receptor, above 10000 nM; on D(2) dopamine receptor, above 10000 nM; in assay [3], above 10000 nM. The same compound displayed an IC50 in assay [2] of 0.0217 nM.
Turning to `CCOc1ccccc1N1CCN(CCCN/C(=N\C#N)c2ccccn2)CC1`, the Ki entry was “Not Active” in assay [1]; 2730 nM in assay [2]; 52.4 nM on D(1A) dopamine receptor; above 10000 nM at D(2) dopamine receptor; 152 nM in assay [3].
As to `Cc1cccc(N2CCN(CCCN/C(=N\C#N)c3ccccn3)CC2)c1C`, the Ki is 29.7 nM in assay [1] (read-out: Ki); 0.867 nM in assay [2]; above 10000 nM on D(1A) dopamine receptor; above 10000 nM on D(2) dopamine receptor; 729 nM in assay [3].
Consider `COc1ccccc1N1CCN(CCCN/C(=N\C#N)c2ccccn2)CC1`, for which the Ki in assay [1] (read-out: Ki) was 1.61 nM; in assay [2], 0.00157 nM; at D(1A) dopamine receptor, above 10000 nM; on D(2) dopamine receptor it was above 10000 nM; in assay [3] it was 105 nM. The IC50 in assay [2] amounted to 0.00212 nM.
